Screening results as filed in PubChem BioAssay.
Most compounds without a hit are left out; they make up all but 2.2% or so of the library.
V-ATPase pHluor – alters yeast V-ATPase proton transport. 350,000 compounds, 0.37% hits. AID 504577. response, % at 10 µM. S. cerevisiae, pHLuorin cytosolic pH fluorescence; in the data active = response mostly above about 7.3%, no sharp cut-off; inactive = mostly below about 5.4%; note: actives read high
GalR3 antagonist – human GalR3 antagonism; O60755; HEK293 GalR3-CNG cAMP membrane potential fluorescence; galR3 body fused to GalR1 C-terminus; inhibition, % at 3 µM; 360,000 compounds, 0.44% hits; AID 651719;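 active = inhibition above the screen-wide average plus 3 SD, cut at about 13% in these data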;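 note: forskolin and galanin both at EC90 stimulate the cells; cAMP rise reported by CNG channel membrane potential dye signal; 0% = forskolin plus galanin with DMSO and 100% = forskolin alone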
Target sequence (O60755 1-299 limits assumed): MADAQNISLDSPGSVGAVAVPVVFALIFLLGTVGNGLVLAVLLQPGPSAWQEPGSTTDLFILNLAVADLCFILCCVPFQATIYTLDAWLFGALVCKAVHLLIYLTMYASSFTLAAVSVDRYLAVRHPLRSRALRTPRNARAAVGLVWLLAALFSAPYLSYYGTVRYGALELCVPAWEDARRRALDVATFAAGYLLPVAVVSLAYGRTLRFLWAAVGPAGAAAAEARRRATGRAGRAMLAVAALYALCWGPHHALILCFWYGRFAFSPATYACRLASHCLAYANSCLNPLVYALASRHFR
NR2E3 ag-1 – NR2E3 (human) agonism; 320,000 compounds, 0.12% hits; inhibition of corepressor binding, % at 4.78 µM; GST-NR2E3/biotin-RetCOR TR-FRET, 1536-well;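 active = percent inhibition above the cutoff of mean plus 3 SD of all tested compounds, set per screening campaign, cut at about 20% in these data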;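 note: 0% = DMSO wells and 100% = biotin wells as full block of FRET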
Target sequence (Q9Y5X4 whole entry, looked up): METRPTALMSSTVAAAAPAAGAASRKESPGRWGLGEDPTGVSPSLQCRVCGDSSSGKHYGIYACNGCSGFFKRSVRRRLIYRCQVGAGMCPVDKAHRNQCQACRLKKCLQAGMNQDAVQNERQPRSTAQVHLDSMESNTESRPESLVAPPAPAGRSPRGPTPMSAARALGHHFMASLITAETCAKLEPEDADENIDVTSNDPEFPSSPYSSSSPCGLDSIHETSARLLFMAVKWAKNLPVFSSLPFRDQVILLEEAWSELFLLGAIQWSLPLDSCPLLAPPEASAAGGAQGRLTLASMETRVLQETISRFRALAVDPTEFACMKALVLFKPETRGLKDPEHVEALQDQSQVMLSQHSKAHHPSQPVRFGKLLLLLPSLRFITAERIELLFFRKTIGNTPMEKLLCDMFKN
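Assay system: NR2E3–RetCOR corepressor complex. Quantity: 1.35 nM GST-NR2E3. Buffer or medium: pH 7.5 Tris-based buffer. Reagent: biotinylated RetCOR corepressor at 7 nM final. Schedule: 5 h at 4 °C. Detection: TR-FRET, emission read at 617 and 671 nm. Replicates: one well per compound, singlicate testing.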
NR2E3 ag-2 – agonists of human NR2E3 nuclear receptor. Q9Y5X4. CHO-S Gal4-NCOR/VP16-NR2E3 two-hybrid, luciferase. inhibition of corepressor binding, % at 3.98 µM. 360,000 compounds, 0.35% hits. AID 602229;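 active = inhibition above the mean of all tested compounds plus 3 SD, cut at about 70% in these data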;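 note: 0% = DMSO with NR2E3 transfected cells and 100% = cells lacking NR2E3 construct; higher means lower luciferase signal from less NR2E3 corepressor binding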
GAA850 FXN act – increases GAA850 frataxin promoter reporter activity | activation, % at 6 µM | HEK293 lucGAA850 FXN promoter luciferase reporter, 24 h; percent of 10 µM SAHA response | 360,000 compounds, 0.56% hits | AID 540364;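 active = activation above the average of all compounds screened plus 3 SD, cutoff fixed separately per campaign, cut at about 7.5% in these data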;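 note: 0% = DMSO wells and 100% = 10 µM SAHA wells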
Env fusion inh – inhibitors of HIV Env-mediated cell fusion; AID 651610; HeLa-JRFL Env/CEM21 cell fusion, luciferase; 360,000 compounds, 1.1% hits; inhibition, % at 12.3 µM;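 active = mean replicate inhibition score of at least 50 and every replicate individually at or above 50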;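 note: 0% = plate neutral controls and 100% = maraviroc near 300 nM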
* hit, by the source's call; · = no result shown; [ ] = dose if it differs, or a comment.

SMILES | V-ATPase pHluor | GalR3 antagonist | NR2E3 ag-1 | NR2E3 ag-2 | GAA850 FXN act | Env fusion inh
CC(=O)Nc1ccc(S(=O)(=O)N(C)Cc2ccccc2)cc1 | -2 | -3 | -1 | -1 | 2 | -4
CC=Cc1ccc2n(c1=O)C[C@H]1[C@H](CO)[C@@H](C(=O)NCC)N(Cc3ccccc3Cl)[C@@H]21 (mixture of isomers) | · | · | · | · | · | 10[16.7 µM]
Nc1ccc2ccc(O)cc2c1 | -3 | -6 | · | -41 | 3 | -5
Cc1ccc(S(=O)(=O)N2CCC(=O)N(C(COCc3cccc(C(F)(F)F)c3)Cc3ccccc3)CC2)cc1 (stereo not drawn) | -5 | -8 | 0 | 11 | 0 | 56*
O=C1c2ccccc2-c2c1cccc2C(=O)N1CCCCCC1 | 15* | -4 | 0 | 5 | 1 | 8
COc1ccc(-c2cc(=O)n(-c3nc4ccccc4[nH]3)[nH]2)cc1 | -4 | -5 | 0 | -30 | 1 | 66*
Cc1cnc2c(N)cc(C)c(C)c2c1 | 2 | -3 | · | 15 | 0 | 77*
Cc1ccc(S(=O)(=O)N2CCC(=O)N(CCOCc3ccc(Cl)cc3)CC2)cc1 | -1 | -6 | 2 | 36 | 2 | 56*
Cc1noc(C)c1NC(=O)Nc1ccc2c(c1)CC(=O)N([C@H](C)CO)C[C@H](C)[C@@H](CN(C)S(=O)(=O)c1cccs1)O2 | · | · | · | · | · | -4[16.7 µM]
O=C(CCl)N=c1sccn1Cc1ccc(Cl)cc1Cl | 1 | -4 | -1 | -12 | -11 | 84*
CCCNC(=O)N[C@H]1CC[C@H](CC(=O)N2CCN(C)CC2)O[C@H]1CO | · | · | · | · | · | 11[16.7 µM]
COc1ccc(C2c3c(-c4ccccc4O)n[nH]c3C(=O)N2CCc2ccc(OC)c(OC)c2)cc1 (stereo not drawn) | 3 | 1 | 4 | 9 | 0 | 91*
CC(=O)Nc1ccc(S(=O)(=O)N(Cc2ccccc2)C(C)C)cc1 | -1 | -6 | 2 | 11 | -1 | 84*
CC(=O)Nc1cc(OC(C)=O)c2nonc2c1OC(C)=O | -3 | -11 | 39* | 13 | 1 | ·
CC(=O)Nc1nonc1NC(C)=O | 2 | -3 | 3 | -20 | 0 | -57
COc1ccc(N2CCn3c2nc2c3c(=O)n(CCCc3ccccc3)c(=O)n2C)c(OC)c1 | -7 | -2 | -1 | 15 | -1 | 73*
Cc1ccc2nc(Cl)c3nnnn3c2c1 | 10.0* | · | 2 | -37 | 5 | ·
Cc1cccc(COC[C@H](Cc2ccccc2)N2CCN(C(=O)c3ccc(Cl)c(Cl)c3)CCC2=O)c1 | · | -6 | · | -1 | · | 83*
Cc1ccc(S(=O)(=O)N2CCC(=O)N(CCOCc3cccc(Cl)c3)CC2)cc1 | -2 | -5 | 5 | 10 | 0 | 28
Cc1cccc(COCC(Cc2ccccc2)N2CCN(C(=O)c3ccc(Cl)c(Cl)c3)CCC2=O)c1 (stereo not drawn) | 2 | -7 | 1 | -6 | 6 | 95*
COc1ccc(NC(=O)N(C)C[C@@H]2OCCCC[C@H](C)Oc3ccc(NC(=O)CCC(F)(F)F)cc3C(=O)N([C@H](C)CO)C[C@H]2C)cc1 | · | · | · | · | · | -14[16.7 µM]
Cc1onc(-c2ccccc2Cl)c1-c1nc(-c2ccncc2)no1 | 21* | -4 | 4 | 0 | 1 | ·
C/C=C/c1cnc2c(c1)C(=O)N([C@H](C)CO)C[C@H](C)[C@@H](CN(C)C(=O)C1CCC1)O2 | · | · | · | · | · | -9[16.7 µM]
Clc1ccccc1-c1nc(-c2ccncc2)no1 | 1 | -10 | 0 | -122 | 5 | -19
O=C(CCl)N=c1sccn1Cc1ccccc1Cl | 1 | -2 | 0 | 6 | -10 | 134*
SMILES | V-ATPase pHluor | GalR3 antagonist | NR2E3 ag-1 | NR2E3 ag-2 | GAA850 FXN act | Env fusion inh
C[C@H](CO)N1C[C@H](C)[C@@H](CN(C)CC2CC2)Oc2ccc(NC(=O)CCCN(C)C)cc2C1=O | · | · | · | · | · | -11[16.7 µM]
CCOc1cc(-c2cn(S(=O)(=O)c3cccc4nsnc34)nc2N)cc(OCC)c1OCC | 7 | 0 | 1 | 13 | 2 | 66*
O=C(N[C@H]1CC[C@@H](CCNS(=O)(=O)c2cccc(Cl)c2)O[C@H]1CO)c1ccccc1 | · | · | · | · | · | -113[16.7 µM]
CC(C)NC(=O)Nc1ccc2c(c1)C(=O)N(C)[C@H]1CC[C@H](CC(=O)Nc3ccccc3Cl)O[C@@H]1CO2 | · | · | · | · | · | -7[16.7 µM]
COC(=O)N/N=C/c1cccs1 | 0 | -4 | 1 | -14 | 2 | 1
O=C(c1ccc(Cl)c(Cl)c1)N1CCC(=O)N(C(COCc2cccc(C(F)(F)F)c2)Cc2ccccc2)CC1 (stereo not drawn) | 4 | -7 | 1 | 0 | 4 | 80*
Cc1ccc(S(=O)(=O)Nc2ccc3c(c2)CC(=O)N([C@@H](C)CO)C[C@H](C)[C@H](CN(C)S(=O)(=O)c2cn(C)cn2)O3)cc1 | · | · | · | · | · | 9[16.7 µM]
O=c1[nH]nc(Cc2ccccc2)c2ccccc12 | 1 | -5 | -1 | 3 | 2 | -192
O=C(CCl)N=c1sccn1Cc1cccc2ccccc12 | 1 | -8 | · | -1 | -10 | 66*
C[C@@H]1CN([C@@H](C)CO)C(=O)c2cc(C#CC3(O)CCCC3)cnc2O[C@@H]1CN(C)C(=O)Cc1ccncc1 | · | · | · | · | · | 13[16.7 µM]
CCOC(=O)c1cc(Cl)c2c(ccc3ccccc32)n1 | -2 | 1 | · | -53 | 1 | -1
CC1CN(C(=O)CSc2nc(-c3ccc(F)cc3)cs2)CC(C)O1 (stereo not drawn) | -2 | -3 | 1 | 5 | 1 | ·
Nc1c(Br)c(=O)[nH]c(=O)n1-c1ccccc1 | 3 | -7 | 5 | -6 | 1 | -2
COCCNC(=O)CN1C(=O)CC(C)(C)S(=O)(=O)c2ccccc21 | -1 | -2 | 1 | -14 | 13* | -17
C[C@@H]1CN([C@@H](C)CO)C(=O)c2cc(C#Cc3ccc(F)cc3)cnc2O[C@H]1CN(C)C(=O)Nc1ccc(F)cc1 | · | · | · | · | · | 1[16.7 µM]
Cc1ccc(C)n1Cc1ccc(C(=O)O)cc1 | 0 | · | 34* | -38 | -2 | ·
O=S(=O)(c1ccc(Cl)nc1)N1CCCc2ccccc21 | -4 | -6 | -6 | -8 | 2 | -10
O=C1CCC(=O)N1Cc1c(Cl)cccc1Cl | -2 | -3 | -1 | 9 | 1 | 3
C[C@@H]1CCCCO[C@@H](CN(C)C(=O)Cc2ccccc2)[C@@H](C)CN([C@H](C)CO)C(=O)c2cc(NC(=O)c3ccccc3)ccc2O1 | · | · | · | · | · | -16[16.7 µM]
O=c1c(O)cccc2cc(O)c(O)c(O)c12 | 4 | -7 | 16 | 9 | 4 | 56*
C[C@@H]1CN([C@@H](C)CO)C(=O)c2ccccc2-c2ccccc2CO[C@@H]1CN(C)S(=O)(=O)c1ccccc1F | · | · | · | · | · | -2[16.7 µM]
COCC(=O)Nc1ccc2c(c1)C(=O)N(C)[C@H]1CC[C@H](CC(=O)Nc3ccccc3F)O[C@@H]1CO2 | · | · | · | · | · | -19[16.7 µM]
Cc1[nH]c2ccccc2c1C(=O)CSc1nc2cc(S(=O)(=O)N3CCCCC3)ccc2o1 | -5 | -2 | 1 | 0 | -3 | 65*
